Source: ChEMBL document CHEMBL1955865, “Synthesis of novel spirooxindole derivatives by one pot multicomponent reaction and their antimicrobial activity” (2012)
≈ marks a conversion by molar mass, not a printed value. Calls of active or inactive are those of the source. The rule behind the calls is not given here.

What was measured:
Klebsiella pneumoniae [1] = assay: Antibacterial activity against Klebsiella pneumoniae MTCC 109 at 1000 ug/disc after 24 hrs by disc diffusion assay; type: functional; conditions: for zone of inhibition at 1000 µg/disc: MTCC 109, 24 h, read-out: IZ
How it was run: (§1)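 Disc diffusion on Mueller Hinton agar. Cultures (about 10^4 CFU/ml) were swabbed on and dried 10 min. Discs loaded at 1000 µg/disc were left 30 min at room temperature for diffusion, with a solvent negative control. Plates were incubated 24 h at 37 °C. Inhibition zones were measured in mm, and the experiment was done twice.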

Staphylococcus aureus [2] = assay: Antibacterial activity against methicillin-resistant Staphylococcus aureus at 1000 ug/disc after 24 hrs by disc diffusion assay; type: functional; conditions: for zone of inhibition at 1000 µg/disc: read-out: IZ
How it was run: (§2)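 Disc diffusion on Mueller Hinton agar. Bacteria were grown 24 h at 37 °C in MHB and diluted to about 10^4 CFU/ml, swabbed onto plates and dried 10 min. Discs were loaded at 1000 μg/disc and held 30 min at room temperature for diffusion. Solvent served as negative control. After 24 h at 37 °C, inhibition zones were read in mm; run twice.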

Salmonella typhimurium [3] = assay: Antibacterial activity against Salmonella Typhimurium MTCC 1251 at 1000 ug/disc after 24 hrs by disc diffusion assay; type: functional, Salmonella enterica subsp. enterica serovar Typhimurium; conditions: Salmonella enterica, MTCC 1251, 24 h; read-out: IZ; how it was run: as §1
[4] = system: Salmonella enterica subsp. enterica serovar Paratyphi B; assay: Antibacterial activity against Salmonella paratyphi B at 1000 ug/disc after 24 hrs by disc diffusion assay; type: functional; conditions: for zone of inhibition at 1000 µg/disc: read-out: IZ; how it was run: as §2
[5] = Antifungal activity against Malassezia pachydermatis at 1000 ug/disc after 48 hrs by disc diffusion assay; type: functional
How it was run: (§3)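 Fungal disc diffusion with inoculum from SDA spores (filamentous) or SDB culture (yeast). Test cultures were swabbed on agar, and discs at 1000 µg/disc were left 30 min at room temperature, with a solvent negative control. Plates were incubated 48 h at 27 °C. Zone of inhibition was measured in mm, and the experiment was repeated twice.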

Micrococcus luteus [6] = assay: Antibacterial activity against Micrococcus luteus at 1000 ug/disc after 24 hrs by disc diffusion assay; type: functional; conditions: read-out: IZ; how it was run: as §1
Botrytis cinerea [7] = assay: Antifungal activity against Botrytis cinerea at 1000 ug/disc after 48 hrs by disc diffusion assay; type: functional; conditions: for zone of inhibition at 1000 µg/disc: read-out: IZ; how it was run: as §3
Proteus vulgaris [8] = assay: Antibacterial activity against Proteus vulgaris MTCC 1771 at 1000 ug/disc after 24 hrs by disc diffusion assay; type: functional; conditions: for zone of inhibition at 1000 µg/disc: MTCC 1771, 24 h, read-out: IZ; how it was run: as §1
Staphylococcus aureus [9] = assay: Antibacterial activity against Staphylococcus aureus MTCC 96 at 1000 ug/disc after 24 hrs by disc diffusion assay; type: functional; conditions: MTCC 96, 24 h, read-out: IZ; how it was run: as §1
Candida albicans [10] = assay: Antifungal activity against Candida albicans MTCC 227 at 1000 ug/disc after 48 hrs by disc diffusion assay; type: functional; conditions: for zone of inhibition at 1000 µg/disc: MTCC 227, 48 h, read-out: IZ; how it was run: as §3
Klebsiella aerogenes [11] = assay: Antibacterial activity against Enterobacter aerogenes MTCC 111 at 1000 ug/disc after 24 hrs by disc diffusion assay; type: functional; conditions: for zone of inhibition at 1000 µg/disc: MTCC 111, 24 h, read-out: IZ; how it was run: as §1
Candida albicans [12] = assay: Antifungal activity against Candida albicans MTCC 227 after 48 to 72 hrs by twofold serial dilution method; type: functional
How it was run: (§4)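 Broth two-fold serial dilution, 1000 to 15.62 µg/ml, with compound dissolved in 2% DMSO, in 96-well plates. Filamentous fungal spores came from 10-day SDA slants at 28 °C, and yeast from SDB grown 48 h at 28 °C. Incubation was 48-72 h at 28 °C. MIC was the lowest concentration with no visible fungal growth.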

Botrytis cinerea [13] = assay: Antifungal activity against Botrytis cinerea after 48 to 72 hrs by twofold serial dilution method; type: functional; how it was run: as §4
[14] = Antifungal activity against Malassezia pachydermatis after 48 to 72 hrs by twofold serial dilution method; type: functional; how it was run: as §4
Micrococcus luteus [15] = assay: Antibacterial activity against Micrococcus luteus after 24 hrs by twofold serial dilution method; type: functional
How it was run: (§5)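 Bacteria grown in Mueller Hinton broth for 24 h at 37 °C and diluted to about 10^4 CFU/ml. Compound in 2% DMSO was serially diluted two-fold (1000 to 15.62 µg/ml) in medium in 96-well plates and inoculated. Plates were incubated 24 h at 37 °C. 5 µl of broth was spotted onto MHA, and MIC was taken as the lowest concentration with no visible growth on agar.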

[16] = system: Salmonella enterica subsp. enterica serovar Paratyphi B; assay: Antibacterial activity against Salmonella paratyphi B after 24 hrs by twofold serial dilution method; type: functional
How it was run: (§6)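 Broth microdilution in MHB following the standard bacterial reference method. Compound was dissolved in DMSO (2%) and serially diluted two-fold from 1000 to 15.62 µg/ml in 96-well plates, with an inoculum of about 10^4 CFU/ml. Streptomycin and ciprofloxacin were positive controls. After 24 h at 37 °C, 5 µl of broth was subcultured on MHA. MIC was the lowest concentration without visible growth on agar.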

Salmonella typhimurium [17] = assay: Antibacterial activity against Salmonella Typhimurium MTCC 1251 after 24 hrs by two-fold serial dilution method; type: functional, Salmonella enterica subsp. enterica serovar Typhimurium; conditions: Salmonella enterica, MTCC 1251, 24 h; how it was run: as §5
Klebsiella aerogenes [18] = assay: Antibacterial activity against Enterobacter aerogenes MTCC 111 after 24 hrs by twofold serial dilution method; type: functional; conditions: MTCC 111, 24 h; how it was run: as §5
Klebsiella pneumoniae [19] = assay: Antibacterial activity against Klebsiella pneumoniae MTCC 109 after 24 hrs by twofold serial dilution method; type: functional; conditions: MTCC 109, 24 h; how it was run: as §5
Staphylococcus aureus [20] = assay: Antibacterial activity against methicillin-resistant Staphylococcus aureus after 24 hrs by twofold serial dilution method; type: functional; how it was run: as §6
Staphylococcus aureus [21] = assay: Antibacterial activity against Staphylococcus aureus MTCC 96 after 24 hrs by twofold serial dilution method; type: functional; conditions: MTCC 96, 24 h; how it was run: as §5
Proteus vulgaris [22] = assay: Antibacterial activity against Proteus vulgaris MTCC 1771 after 24 hrs by twofold serial dilution method; type: functional; conditions: MTCC 1771, 24 h; how it was run: as §5

Row | SMILES | zone of inhibition at 1000 µg/disc (Klebsiella pneumoniae [1]) [mm] | zone of inhibition at 1000 µg/disc (Staphylococcus aureus [2]) [mm] | zone of inhibition at 1000 µg/disc (Salmonella typhimurium [3]) [mm] | inhibition zone (IZ) [5] | zone of inhibition at 1000 µg/disc (Micrococcus luteus [6]) [mm] | zone of inhibition at 1000 µg/disc (Botrytis cinerea [7]) [mm] | zone of inhibition at 1000 µg/disc (Proteus vulgaris [8]) [mm] | zone of inhibition at 1000 µg/disc (Staphylococcus aureus [9]) [mm] | zone of inhibition at 1000 µg/disc (Candida albicans [10]) [mm] | zone of inhibition at 1000 µg/disc (Klebsiella aerogenes [11]) [mm] | inhibition zone (IZ) [4] | inhibition zone (IZ) (Botrytis cinerea [7]) | inhibition zone (IZ) (Candida albicans [10]) | other results
1 | CN1CC2=C(C(=O)c3ccccc3C2=O)C12C(=O)Nc1ccc(Cl)cc12 (configuration not stated) | 13 | 11 | 11 | 10 mm | 12 | 8 | 10 | 14 | 9 | 10 | – | – | – | zone of inhibition at 1000 µg/disc [4]: 13 mm
2 | O=C1C2=C(C(=O)c3ccccc31)C1(C(=O)Nc3ccc(Cl)cc31)N1CCCC21 (configuration not stated) | 11 | 9 | 10 | 9 mm | 10 | – | 9 | 12 | – | 9 | inactive | inactive | inactive | –
3 | C=CCN1C(=O)C2(C3=C(CN2C)C(=O)c2ccccc2C3=O)c2ccccc21 (configuration not stated) | 9 | 9 | 11 | 9 mm | 10 | 8 | 8 | 11 | 9 | 9 | inactive | – | – | –
4 | OC(Cn1cncn1)(Cn1cncn1)c1ccc(F)cc1F [FLUCONAZOLE] | – | – | – | – | – | – | – | – | – | – | – | – | – | MIC (Candida albicans [12]): > 100 µg/mL; MIC (Botrytis cinerea [13]): inactive; MIC [14]: 12.5 µg/mL (≈ 40.8 µM)
5 | O=C1C2=C(C(=O)c3ccccc31)C1(C(=O)N(Cc3ccccc3)c3ccccc31)N1CCCC21 (configuration not stated) | 8 | 8 | 9 | 9 mm | 9 | – | 10 | 10 | 8 | 8 | inactive | inactive | – | –
6 | Cc1ccc2c(c1)C1(C(=O)N2)C2=C(C(=O)c3ccccc3C2=O)C2CCCN21 (configuration not stated) | 10 | 8 | 11 | 9 mm | 11 | 9 | 9 | 10 | – | 9 | – | – | inactive | zone of inhibition at 1000 µg/disc [4]: 8 mm
7 | O=C(O)c1cn(C2CC2)c2cc(N3CCNCC3)c(F)cc2c1=O [CIPROFLOXACIN] | – | – | – | – | – | – | – | – | – | – | – | – | – | MIC (Micrococcus luteus [15]): > 100 µg/mL; MIC [16]: 6.25 µg/mL (≈ 18.9 µM); MIC (Salmonella typhimurium [17]): > 100 µg/mL; MIC (Klebsiella aerogenes [18]): < 0.78 µg/mL; MIC (Klebsiella pneumoniae [19]): < 0.78 µg/mL; MIC (Staphylococcus aureus [20]): > 100 µg/mL; MIC (Staphylococcus aureus [21]): < 0.78 µg/mL; MIC (Proteus vulgaris [22]): < 0.78 µg/mL
8 | C=CCN1C(=O)C2(C3=C(C(=O)c4ccccc4C3=O)C3CCCN32)c2ccccc21 (configuration not stated) | – | – | 9 | inactive | 9 | – | – | 8 | – | – | inactive | inactive | inactive | inhibition zone (IZ) (Klebsiella pneumoniae [1]): inactive; inhibition zone (IZ) (Staphylococcus aureus [2]): inactive; inhibition zone (IZ) (Proteus vulgaris [8]): inactive; inhibition zone (IZ) (Klebsiella aerogenes [11]): inactive
